Activity calls are given as the source filed them. The rule behind the calls is not given here.
Legend:
[1] = target: T1, Lysophosphatidylserine lipase ABHD12 (Mus musculus) (UniProt Q99LR1); assay: Inhibition of ABHD12 in mouse brain at 0.01 to 100 uM treated for 30 mins by SDS-PAGE using rhodamine-tagged FP probe; type: tissue-based
T1 sequence (whole entry): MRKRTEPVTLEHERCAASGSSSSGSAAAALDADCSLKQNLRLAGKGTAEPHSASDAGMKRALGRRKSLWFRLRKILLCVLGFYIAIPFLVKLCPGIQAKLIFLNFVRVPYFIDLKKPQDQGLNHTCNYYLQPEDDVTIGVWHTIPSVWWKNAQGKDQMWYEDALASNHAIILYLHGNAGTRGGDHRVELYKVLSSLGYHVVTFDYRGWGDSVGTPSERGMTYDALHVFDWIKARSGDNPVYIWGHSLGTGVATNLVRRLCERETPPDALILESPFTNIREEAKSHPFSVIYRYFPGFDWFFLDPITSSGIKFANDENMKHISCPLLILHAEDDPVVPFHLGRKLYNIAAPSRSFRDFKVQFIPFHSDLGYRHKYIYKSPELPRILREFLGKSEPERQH
Procedure, shortened: (§1)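 Mouse brain membrane proteome preincubated with inhibitor across 0.01-100 μM for 30 min. A rhodamine-tagged fluorophosphonate probe (FP-Rh) was then added for 60 min. Samples were resolved by SDS-PAGE, and probe labeling of each hydrolase band was read by in-gel fluorescence scanning.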

[2] = target: T2, Phosphatidylserine lipase ABHD16A (Mus musculus) (UniProt Q9Z1Q2); assay: Inhibition of BAT5 in mouse brain at 0.01 to 100 uM treated for 30 mins by SDS-PAGE using rhodamine-tagged FP probe; type: tissue-based; procedure, shortened: as §1
T2 sequence (whole entry): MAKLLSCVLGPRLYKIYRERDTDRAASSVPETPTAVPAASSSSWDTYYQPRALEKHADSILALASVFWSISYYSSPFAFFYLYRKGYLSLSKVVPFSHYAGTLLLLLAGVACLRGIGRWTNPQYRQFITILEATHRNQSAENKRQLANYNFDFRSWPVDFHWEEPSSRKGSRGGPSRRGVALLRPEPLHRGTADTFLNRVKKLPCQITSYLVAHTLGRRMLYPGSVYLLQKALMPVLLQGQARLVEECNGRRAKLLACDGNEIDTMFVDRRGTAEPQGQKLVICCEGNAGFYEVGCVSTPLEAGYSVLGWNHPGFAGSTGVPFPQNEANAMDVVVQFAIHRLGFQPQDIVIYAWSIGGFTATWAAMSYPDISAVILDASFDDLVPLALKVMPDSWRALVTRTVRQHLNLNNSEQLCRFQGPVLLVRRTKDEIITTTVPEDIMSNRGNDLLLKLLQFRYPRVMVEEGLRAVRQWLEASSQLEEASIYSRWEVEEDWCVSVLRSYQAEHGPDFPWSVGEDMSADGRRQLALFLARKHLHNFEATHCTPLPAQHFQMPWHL

[3] = target: T3, Diacylglycerol lipase-beta (Mus musculus) (UniProt Q91WC9); assay: Inhibition of DAGLbeta in mouse brain assessed as >15 average spectral count at 50 uM treated for 30 mins by ABPP-MudPIT assay; type: tissue-based
T3 sequence (whole entry): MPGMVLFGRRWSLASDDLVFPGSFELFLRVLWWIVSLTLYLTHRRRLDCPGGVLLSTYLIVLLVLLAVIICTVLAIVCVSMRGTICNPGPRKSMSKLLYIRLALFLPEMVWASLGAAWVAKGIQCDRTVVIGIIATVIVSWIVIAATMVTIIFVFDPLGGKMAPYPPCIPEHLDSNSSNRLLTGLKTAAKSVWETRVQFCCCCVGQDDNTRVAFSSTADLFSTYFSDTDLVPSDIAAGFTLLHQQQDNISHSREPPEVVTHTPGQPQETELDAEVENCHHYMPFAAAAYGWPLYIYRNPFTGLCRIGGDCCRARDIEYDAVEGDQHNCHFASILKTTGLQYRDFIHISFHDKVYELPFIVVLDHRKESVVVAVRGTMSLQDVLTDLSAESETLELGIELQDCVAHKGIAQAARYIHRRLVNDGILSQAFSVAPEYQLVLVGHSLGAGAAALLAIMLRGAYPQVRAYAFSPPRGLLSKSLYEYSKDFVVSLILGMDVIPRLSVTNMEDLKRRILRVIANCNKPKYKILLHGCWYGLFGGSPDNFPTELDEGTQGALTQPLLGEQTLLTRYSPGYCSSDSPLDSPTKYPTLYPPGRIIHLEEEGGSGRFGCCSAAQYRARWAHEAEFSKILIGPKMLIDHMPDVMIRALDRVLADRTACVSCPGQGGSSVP

[4] = target: T3, Diacylglycerol lipase-beta (Mus musculus); assay: Inhibition of DAGLbeta in mouse brain assessed as >15 average spectral count at 5 uM treated for 30 mins by ABPP-MudPIT assay; type: tissue-based
[5] = target: Lysophosphatidylserine lipase ABHD12 (Homo sapiens, UniProt Q8N2K0); assay: Inhibition of recombinant ABHD12 transfected in HEK293T cells by SDS-PAGE using rhodamine-tagged FP probe; type: cell-based, HEK-293T
Procedure, shortened: (§2)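 HEK293T cells were transfected with cDNA for the target hydrolase. The transfected proteome was treated with inhibitor across 0.01-100 μM, then labeled with rhodamine-tagged fluorophosphonate probe (FP-Rh). Loss of probe labeling was read to give IC50. Values are means ± standard errors of three independent experiments.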

[6] = target: Neutral cholesterol ester hydrolase 1 (Homo sapiens, UniProt Q6PIU2); assay: Inhibition of recombinant KIAA1363 transfected in HEK293T cells by SDS-PAGE using rhodamine-tagged FP probe; type: cell-based, HEK-293T; procedure, shortened: as §2
[7] = target: Platelet-activating factor acetylhydrolase (Homo sapiens, UniProt Q13093); assay: Inhibition of recombinant PLA2g7 transfected in HEK293T cells by SDS-PAGE using rhodamine-tagged FP probe; type: cell-based, HEK-293T; procedure, shortened: as §2
[8] = target: Diacylglycerol lipase-alpha (Homo sapiens) (UniProt Q9Y4D2); assay: Inhibition of recombinant DAGLalpha overexpressed in african green monkey COS7 cells assessed as accumulation of 2-arachidonoylglycerol […]; type: cell-based; conditions: COS-7
[9] = target: Fatty-acid amide hydrolase 1 (Homo sapiens, UniProt O00519); assay: Inhibition of recombinant FAAH transfected in HEK293T cells by SDS-PAGE using rhodamine-tagged FP probe; type: cell-based, HEK-293T; procedure, shortened: as §2
[10] = target: T4, Platelet-activating factor acetylhydrolase (Mus musculus) (UniProt Q60963); assay: Inhibition of PLA2g7 in mouse brain by LC-MS analysis; type: tissue-based
T4 sequence (whole entry): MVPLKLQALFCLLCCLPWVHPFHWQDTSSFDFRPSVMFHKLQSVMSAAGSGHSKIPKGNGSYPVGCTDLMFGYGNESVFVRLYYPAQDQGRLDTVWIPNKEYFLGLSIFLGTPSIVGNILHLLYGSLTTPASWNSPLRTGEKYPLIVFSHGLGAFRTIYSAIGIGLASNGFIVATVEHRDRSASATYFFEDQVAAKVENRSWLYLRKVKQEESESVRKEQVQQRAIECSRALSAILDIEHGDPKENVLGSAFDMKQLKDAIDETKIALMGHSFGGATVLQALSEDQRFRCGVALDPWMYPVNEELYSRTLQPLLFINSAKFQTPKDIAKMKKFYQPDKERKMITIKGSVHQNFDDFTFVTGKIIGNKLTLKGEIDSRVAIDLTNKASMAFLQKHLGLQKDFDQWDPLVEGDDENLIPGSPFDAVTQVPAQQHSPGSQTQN

Chain of Platelet-activating factor acetylhydrolase (Q13093 whole entry): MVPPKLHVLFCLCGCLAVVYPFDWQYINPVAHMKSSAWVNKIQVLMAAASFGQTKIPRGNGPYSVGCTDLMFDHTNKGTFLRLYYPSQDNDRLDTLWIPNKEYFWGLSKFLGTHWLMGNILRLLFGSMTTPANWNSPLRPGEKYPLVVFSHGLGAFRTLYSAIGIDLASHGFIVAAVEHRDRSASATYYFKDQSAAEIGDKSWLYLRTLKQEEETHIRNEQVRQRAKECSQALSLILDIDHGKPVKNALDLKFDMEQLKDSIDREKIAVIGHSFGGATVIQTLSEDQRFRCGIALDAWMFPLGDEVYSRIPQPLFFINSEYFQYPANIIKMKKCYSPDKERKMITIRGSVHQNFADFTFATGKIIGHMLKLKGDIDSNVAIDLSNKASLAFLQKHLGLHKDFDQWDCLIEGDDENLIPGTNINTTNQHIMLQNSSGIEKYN
Chain of Diacylglycerol lipase-alpha (Homo sapiens) (Q9Y4D2 whole entry): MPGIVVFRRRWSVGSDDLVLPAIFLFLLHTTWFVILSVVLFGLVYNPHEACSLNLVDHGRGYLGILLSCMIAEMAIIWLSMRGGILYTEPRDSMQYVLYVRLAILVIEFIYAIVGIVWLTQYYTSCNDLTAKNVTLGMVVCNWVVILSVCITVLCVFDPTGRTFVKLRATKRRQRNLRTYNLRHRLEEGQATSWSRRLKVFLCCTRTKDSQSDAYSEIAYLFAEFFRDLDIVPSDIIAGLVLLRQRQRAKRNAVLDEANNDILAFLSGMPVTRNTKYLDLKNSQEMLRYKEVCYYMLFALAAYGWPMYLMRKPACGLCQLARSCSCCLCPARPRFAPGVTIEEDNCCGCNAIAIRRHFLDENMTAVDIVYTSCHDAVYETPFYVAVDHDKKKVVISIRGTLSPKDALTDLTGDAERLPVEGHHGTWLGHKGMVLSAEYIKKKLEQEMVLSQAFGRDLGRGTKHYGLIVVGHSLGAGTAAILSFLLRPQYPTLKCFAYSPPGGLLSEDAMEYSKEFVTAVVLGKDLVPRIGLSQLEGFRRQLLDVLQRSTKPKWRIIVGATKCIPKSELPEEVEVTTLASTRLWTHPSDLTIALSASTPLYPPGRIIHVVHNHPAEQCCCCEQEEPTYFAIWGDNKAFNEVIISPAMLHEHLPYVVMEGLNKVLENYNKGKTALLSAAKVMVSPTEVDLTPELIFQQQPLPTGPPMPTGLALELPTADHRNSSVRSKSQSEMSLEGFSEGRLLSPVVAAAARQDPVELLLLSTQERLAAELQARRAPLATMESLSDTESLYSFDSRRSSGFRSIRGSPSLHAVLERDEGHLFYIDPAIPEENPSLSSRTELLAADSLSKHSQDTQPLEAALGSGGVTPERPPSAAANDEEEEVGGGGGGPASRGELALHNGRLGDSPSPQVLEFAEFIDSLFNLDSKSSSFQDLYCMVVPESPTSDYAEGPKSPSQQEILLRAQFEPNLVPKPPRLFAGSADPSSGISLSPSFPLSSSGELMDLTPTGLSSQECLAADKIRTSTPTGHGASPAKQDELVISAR
Chain of Neutral cholesterol ester hydrolase 1 (Q6PIU2 whole entry): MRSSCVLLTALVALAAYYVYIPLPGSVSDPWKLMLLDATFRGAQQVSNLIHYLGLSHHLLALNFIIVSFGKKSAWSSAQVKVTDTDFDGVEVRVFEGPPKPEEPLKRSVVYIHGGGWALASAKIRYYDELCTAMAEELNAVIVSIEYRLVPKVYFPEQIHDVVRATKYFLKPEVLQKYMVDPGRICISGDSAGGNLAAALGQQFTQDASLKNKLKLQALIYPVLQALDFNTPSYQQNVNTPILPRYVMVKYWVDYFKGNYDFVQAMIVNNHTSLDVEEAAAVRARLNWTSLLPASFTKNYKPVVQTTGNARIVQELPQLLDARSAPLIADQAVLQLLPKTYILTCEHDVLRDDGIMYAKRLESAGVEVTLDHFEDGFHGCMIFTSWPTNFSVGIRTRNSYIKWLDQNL
Chain of Lysophosphatidylserine lipase ABHD12 (Q8N2K0 whole entry): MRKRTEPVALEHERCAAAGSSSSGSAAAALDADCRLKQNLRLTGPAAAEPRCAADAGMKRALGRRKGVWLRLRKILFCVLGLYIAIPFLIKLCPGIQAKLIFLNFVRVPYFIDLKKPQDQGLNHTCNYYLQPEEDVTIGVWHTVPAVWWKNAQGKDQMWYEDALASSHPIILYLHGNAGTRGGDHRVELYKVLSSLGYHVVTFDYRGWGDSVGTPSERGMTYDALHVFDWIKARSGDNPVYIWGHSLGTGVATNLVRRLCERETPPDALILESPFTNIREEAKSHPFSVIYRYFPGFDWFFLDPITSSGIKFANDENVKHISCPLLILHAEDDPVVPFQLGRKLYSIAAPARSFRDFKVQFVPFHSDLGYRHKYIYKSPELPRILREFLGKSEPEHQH
Chain of Fatty-acid amide hydrolase 1 (O00519 whole entry): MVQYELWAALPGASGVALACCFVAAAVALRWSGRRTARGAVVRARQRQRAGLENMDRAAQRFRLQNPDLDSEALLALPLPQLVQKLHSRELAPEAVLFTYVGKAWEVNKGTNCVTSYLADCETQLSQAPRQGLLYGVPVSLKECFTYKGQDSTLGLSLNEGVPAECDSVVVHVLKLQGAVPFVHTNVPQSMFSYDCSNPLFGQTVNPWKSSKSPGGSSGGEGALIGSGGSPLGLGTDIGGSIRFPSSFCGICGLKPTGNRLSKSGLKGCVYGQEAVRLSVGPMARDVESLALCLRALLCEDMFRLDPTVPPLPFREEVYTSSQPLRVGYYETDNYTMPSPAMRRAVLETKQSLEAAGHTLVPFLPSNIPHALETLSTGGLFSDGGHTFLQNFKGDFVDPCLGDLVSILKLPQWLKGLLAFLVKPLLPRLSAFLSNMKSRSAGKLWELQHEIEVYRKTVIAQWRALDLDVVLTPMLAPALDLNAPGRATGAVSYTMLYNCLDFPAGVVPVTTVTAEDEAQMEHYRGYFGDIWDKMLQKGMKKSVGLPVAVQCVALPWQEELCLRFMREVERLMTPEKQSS

Structure (SMILES) | Activity [1] | Activity [2] | Activity [3] | Activity [4] | IC50 [5] [µM] | IC50 [6] [µM] | IC50 [7] [µM] | Activity [8] | IC50 [9] [µM] | Activity [10]
CCCCCCCCCCC[C@@H](C[C@@H]1OC(=O)[C@H]1CCCCCC)OC(=O)[C@H](CC(C)C)NC=O [ORLISTAT] | Active | Active | inactive | inactive | 0.08 | > 100 | 0.05 | Active | > 100 | –
O=C(NCCCCCCNC(=O)ON=C1CCCCC1)ON=C1CCCCC1 | Active | Active | inactive | inactive | > 100 | 10 | 11 | Active | 70 | Active
